In ChEMBL document CHEMBL1139831, “The influence of modifications in imide fragment structure on 5-HT(1A) and 5-HT(7) receptor affinity and in vivo pharmacological properties of some new 1-(m-trifluoromethylphenyl)piperazines” (Bioorg Med Chem, 2007):
pKi: −log10 of the molar value.

Columns and labels:
[1] = target: D(2) dopamine receptor (Rattus norvegicus, UniProt P61169); experiment: Displacement of [3H]spiperone from dopamine D2 receptor in rat striatal membranes; format: cell membranes, Membrane
D(2) dopamine receptor, sequence (P61169 whole entry): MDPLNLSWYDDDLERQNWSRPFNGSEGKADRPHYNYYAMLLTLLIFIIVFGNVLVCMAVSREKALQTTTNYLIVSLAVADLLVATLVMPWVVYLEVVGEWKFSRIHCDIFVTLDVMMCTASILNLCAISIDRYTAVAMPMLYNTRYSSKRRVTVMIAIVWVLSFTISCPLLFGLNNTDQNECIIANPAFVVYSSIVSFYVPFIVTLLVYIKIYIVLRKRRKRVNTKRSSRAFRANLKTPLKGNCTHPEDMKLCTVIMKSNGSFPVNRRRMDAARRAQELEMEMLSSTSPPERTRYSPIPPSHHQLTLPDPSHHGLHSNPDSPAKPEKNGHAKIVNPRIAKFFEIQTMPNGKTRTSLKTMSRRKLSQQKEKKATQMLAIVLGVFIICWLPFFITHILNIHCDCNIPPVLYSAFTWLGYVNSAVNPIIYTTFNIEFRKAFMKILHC
How it was run: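 Competition binding on rat striatal membranes using [3H]-spiperone, butaclamol for nonspecific binding; filtration through GF/B filters and scintillation counting. Run at two compound concentrations, each in triplicate, and affinity expressed as estimated Ki.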

[2] = species: Mus musculus; conditions: Swiss Albino, 5 mg/kg
[3] = species: Mus musculus; conditions: Swiss Albino, 2.5 mg/kg
[4] = species: Mus musculus; conditions: Swiss Albino, 5 mg/kg; remark: listed apart in the source
[5] = tested on: Rattus norvegicus; experiment: Effect on 8-OH-DPAT-induced lower lip retraction in Wistar rat at 5 mg/kg; format: functional
[6] = species: Mus musculus; conditions: Swiss Albino, 2.5 mg/kg; remark: listed apart in the source
[7] = tested on: Rattus norvegicus; experiment: Effect on lower lip retraction in Wistar rat at 5 mg/kg; format: functional
How it was run: (§1)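 Male Wistar rats (290–310 g) dosed ip in 1% Tween 80 (2 ml/kg), caged singly; lower lip retraction scored 15, 30 and 45 min after dosing as 0 (incisors not visible), 0.5 (partly) or 1 (completely visible), totals up to 3 per rat. n = 6 per group; one-way ANOVA followed by Dunnett's test.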

[8] = tested on: Rattus norvegicus; experiment: Effect on lower lip retraction in Wistar rat at 20 mg/kg; format: functional; how it was run: as §1
[9] = species: Mus musculus; conditions: Swiss Albino, 5 mg/kg; remark: listed apart in the source
[10] = species: Mus musculus; conditions: Swiss Albino, 2.5 mg/kg; remark: listed apart in the source
[11] = species: Mus musculus; conditions: Swiss Albino, 2.5 mg/kg; remark: listed apart in the source
[12] = species: Mus musculus; conditions: Swiss Albino, 5 mg/kg; remark: listed apart in the source
[13] = species: Mus musculus; conditions: Swiss Albino, 5 mg/kg; remark: listed apart in the source
[14] = target: 5-hydroxytryptamine receptor 7 (Homo sapiens, UniProt P34969); experiment: Displacement of [3H]5-CT from human 5HT7 expressed in HEK293 cells; format: cell-based
5-hydroxytryptamine receptor 7, sequence (P34969 whole entry): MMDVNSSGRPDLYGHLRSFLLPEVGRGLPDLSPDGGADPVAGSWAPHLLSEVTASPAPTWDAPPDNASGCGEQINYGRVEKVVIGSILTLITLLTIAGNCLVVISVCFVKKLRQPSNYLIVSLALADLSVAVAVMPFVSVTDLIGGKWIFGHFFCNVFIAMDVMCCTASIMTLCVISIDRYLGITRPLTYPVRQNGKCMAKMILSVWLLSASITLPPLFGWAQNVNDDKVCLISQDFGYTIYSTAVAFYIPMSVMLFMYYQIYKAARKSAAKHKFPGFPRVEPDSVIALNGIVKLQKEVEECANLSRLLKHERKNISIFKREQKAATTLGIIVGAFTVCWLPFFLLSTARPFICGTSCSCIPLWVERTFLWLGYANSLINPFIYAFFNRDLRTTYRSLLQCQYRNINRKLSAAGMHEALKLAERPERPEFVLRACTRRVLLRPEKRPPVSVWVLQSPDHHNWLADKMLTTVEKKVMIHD
How it was run: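 HEK293 cells stably transfected with human 5-HT7(b) cDNA; membranes (10 µg protein) incubated 1 h at 37 °C in 50 mM Tris-HCl pH 7.4 with 4 mM MgCl2, 0.1 mM pargyline, 0.1% ascorbic acid, 0.5 nM [3H]-5-CT and 7–9 test concentrations in triplicate; 10 µM 5-HT defines nonspecific binding. GF/B filtration, scintillation counting; Ki via Cheng-Prusoff from ≥3 experiments.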

[15] = tested on: Rattus norvegicus; experiment: Effect on 8-OH-DPAT-induced lower lip retraction in Wistar rat at 10 mg/kg; format: functional
[16] = target: T1, 5-hydroxytryptamine receptor 1A (Rattus norvegicus, UniProt P19327); experiment: Displacement of [3H]8-OH-DPAT from 5HT1A in rat hippocampal membranes; format: cell membranes, Hippocampus, Membrane
T1 sequence (P19327 whole entry): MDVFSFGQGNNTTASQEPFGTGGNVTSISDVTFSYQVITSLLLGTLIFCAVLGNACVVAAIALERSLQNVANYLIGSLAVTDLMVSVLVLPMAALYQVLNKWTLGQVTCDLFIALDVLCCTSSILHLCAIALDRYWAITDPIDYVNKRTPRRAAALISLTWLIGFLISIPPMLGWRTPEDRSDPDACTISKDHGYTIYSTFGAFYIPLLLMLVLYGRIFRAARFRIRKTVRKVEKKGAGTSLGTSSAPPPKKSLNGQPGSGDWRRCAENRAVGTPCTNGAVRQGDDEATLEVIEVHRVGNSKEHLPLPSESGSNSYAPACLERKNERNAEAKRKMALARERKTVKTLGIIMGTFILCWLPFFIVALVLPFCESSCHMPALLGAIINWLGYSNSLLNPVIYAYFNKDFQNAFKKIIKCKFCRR
How it was run: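 Rat hippocampal membranes, [3H]-8-OH-DPAT as radioligand, 5-HT defining nonspecific binding. 7–9 drug concentrations run in triplicate, at least three separate experiments. Filtration through GF/B filters with three ice-cold buffer washes, scintillation counting. Ki from non-linear regression of binding isotherms via Cheng-Prusoff equation.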

[17] = species: Mus musculus; conditions: Swiss Albino, 5 mg/kg; remark: listed apart in the source
[18] = tested on: Rattus norvegicus; experiment: Effect on 8-OH-DPAT-induced lower lip retraction in Wistar rat at 20 mg/kg; format: functional
[19] = tested on: Rattus norvegicus; experiment: Effect on lower lip retraction in Wistar rat at 10 mg/kg; format: functional; how it was run: as §1
[20] = Displacement of [3H]prazosin from adrenergic alpha1 receptor in rat cortical membranes; format: cell membranes, Membrane
How it was run: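 Rat cortical membranes with [3H]-prazosin; phentolamine defines nonspecific binding. 7–9 drug concentrations in triplicate, at least three separate experiments; stopped by GF/B filtration with three ice-cold buffer washes, bound radioactivity by liquid scintillation counting; Ki from non-linear regression and Cheng-Prusoff equation.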

[21] = species: Mus musculus; conditions: Swiss Albino, 10 mg/kg
[22] = species: Mus musculus; conditions: Swiss Albino, 10 mg/kg; remark: listed apart in the source
[23] = species: Mus musculus; conditions: Swiss Albino, 10 mg/kg; remark: listed apart in the source
[24] = species: Mus musculus; conditions: Swiss Albino, 10 mg/kg; remark: listed apart in the source
[25] = species: Mus musculus; conditions: Swiss Albino, 10 mg/kg; remark: listed apart in the source
[26] = species: Mus musculus; conditions: Swiss Albino, 10 mg/kg; remark: listed apart in the source
[27] = tested on: Mus musculus; experiment: Antidepressant activity in Swiss Albino mouse assessed as immobility time during final 4 mins of 6 mins session at 5 mg/kg administered 30 mins before the test by forced-swimming test; format: functional
How it was run: (§2)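 Male Albino Swiss mice (24–28 g), compound given ip in 1% aqueous Tween 80 (10 ml/kg), 30 min before test. Mouse placed singly in glass cylinder (25 cm high, 10 cm diameter) holding 6 cm water at 23–25 °C for 6 min; immobility (floating, only small head-keeping movements) timed over last 4 min. n = 9-10 per group; one-way ANOVA then Dunnett's test.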

[28] = tested on: Mus musculus; experiment: Antidepressant activity in Swiss Albino mouse assessed as immobility time during final 4 mins of 6 mins session at 10 mg/kg administered 30 mins before the test by forced-swimming test; format: functional; how it was run: as §2
[29] = tested on: Mus musculus; experiment: Effect on locomotor activity in Swiss Albino mouse assessed as number of crossings in 6 mins at 5 mg/kg administered 30 mins before the test; format: functional
How it was run: (§3)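 Male Albino Swiss mice (24–28 g) given compound ip (suspension in 1% aqueous Tween 80, 10 ml/kg). Animals housed singly in plastic cages in a multichannel photobeam activity monitor. Ambulation crossings counted over first 6 min and over 30-min session. n = 9-10/group; one-way ANOVA then Dunnett's test.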

[30] = tested on: Mus musculus; experiment: Effect on locomotor activity in Swiss Albino mouse assessed as number of crossings in 30 mins at 5 mg/kg administered 30 mins before the test; format: functional
How it was run: (§4)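 Male Albino Swiss mice given compound ip (1% Tween 80, 10 ml/kg) 30 min before placement singly in plastic cages in a multichannel photobeam activity monitor; ambulation crossings counted over the first 6 min and over a 30 min session. n = 9-10 per group; ANOVA then Dunnett's test.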

[31] = tested on: Mus musculus; experiment: Anxiolytic activity in Swiss Albino mouse assessed as number of punished crossings for 60 secs at 10 mg/kg administered 30 mins before the test by four-plate test; format: functional
How it was run: (§5)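 Male Albino Swiss mice (24–28 g), compound suspended in 1% aqueous Tween 80, given ip (10 ml/kg). Mouse placed in box with four metal floor plates, 15 s exploration, then floor electrified (120 V, 0.5 s) at each plate-to-plate crossing, no new shock for 3 s. Punished crossings counted over 60 s. n = 9-10/group; one-way ANOVA then Dunnett's test.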

[32] = tested on: Mus musculus; experiment: Effect on locomotor activity in Swiss Albino mouse assessed as number of crossings in 30 mins at 10 mg/kg administered 30 mins before the test; format: functional; how it was run: as §4
[33] = tested on: Mus musculus; experiment: Anxiolytic activity in Swiss Albino mouse assessed as number of punished crossings for 60 secs at 5 mg/kg administered 30 mins before the test by four-plate test; format: functional
How it was run: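 Male Albino Swiss mice dosed ip (1% aqueous Tween 80, 10 ml/kg) 30 min beforehand. Opaque box floored with four metal plates; 15 s free exploration, then each plate-to-plate crossing triggers a 0.5 s, 120 V floor shock, with no new shock for 3 s if running continues. Punished crossings counted over 60 s; n = 9-10, ANOVA plus Dunnett's test.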

[34] = tested on: Mus musculus; experiment: Effect on locomotor activity in Swiss Albino mouse assessed as number of crossings in 6 mins at 10 mg/kg administered 30 mins before the test; format: functional; how it was run: as §3
[35] = tested on: Rattus norvegicus; experiment: Effect on 8-OH-DPAT-induced lower lip retraction in Wistar rat at 2.5 mg/kg; format: functional
[36] = tested on: Rattus norvegicus; experiment: Effect on lower lip retraction in Wistar rat at 2.5 mg/kg; format: functional; how it was run: as §1
[37] = tested on: Mus musculus; experiment: Anxiolytic activity in Swiss Albino mouse assessed as number of punished crossings for 60 secs at 2.5 mg/kg administered 30 mins before the test by four-plate test; format: functional; how it was run: as §5
[38] = species: Mus musculus; conditions: Swiss Albino, 10 mg/kg; remark: listed apart in the source
[39] = species: Mus musculus; conditions: Swiss Albino, 20 mg/kg
[40] = species: Mus musculus; conditions: Swiss Albino, 20 mg/kg; remark: listed apart in the source
[41] = species: Mus musculus; conditions: Swiss Albino, 20 mg/kg; remark: listed apart in the source
[42] = species: Mus musculus; conditions: Swiss Albino, 20 mg/kg; remark: listed apart in the source
[43] = species: Mus musculus; conditions: Swiss Albino, 20 mg/kg; remark: listed apart in the source

pKi [1]	pKi [14]	pKi [16]	pKi [20]	Compound	deltaT [2] [°C]	deltaT [4] [°C]	Activity [5]	Activity [7]	Activity [8]	deltaT [9] [°C]	deltaT [13] [°C]	Activity [15]	Activity [18]	Activity [19]	deltaT [21] [°C]	deltaT [22] [°C]	deltaT [23] [°C]	deltaT [24] [°C]	deltaT [25] [°C]	deltaT [26] [°C]	further results
5.58	< 5.30	9.52	8.40	O=C1C2=C(CCCC2)C(=O)N1C1CCC(N2CCN(c3cccc(C(F)(F)F)c3)CC2)CC1 (stereo unspecified)	-1.2	-0.3	2.5	1.8	2	-0.7	-1.4	1.9	1.8	2							deltaT [3]: -0.4 °C; deltaT [6]: -0.4 °C; deltaT [10]: -0.5 °C; deltaT [11]: 0.1 °C; deltaT [12]: 0.1 °C; deltaT [17]: 0.2 °C
5.33	6.47	8.82	7.37	O=C1C2CC=CCC2C(=O)N1C1CCC(N2CCN(c3cccc(C(F)(F)F)c3)CC2)CC1 (stereo unspecified)	-0.7	-0.1			1.3	-0.4	-0.4	2.1	1.9	0.7	-1	-1.1	-0.3	-1.7	-0.5	-1.3	
< 5.30	7.68	8.52	7.00	O=C1CCCC(=O)N1CCCCN1CCN(c2cccc(C(F)(F)F)c2)CC1	-0.5	-0.1		2.6		-0.4	-0.4			2.8	-0.9	-1	-0.8	-1.3	-1	-1.1	Activity [27]: 183.9 s; Activity [28]: 196.7 s; Activity [29]: 217.1; Activity [30]: 526.2; Activity [31]: 5.2; Activity [32]: 179.3; Activity [33]: 5.8; Activity [34]: 16.3; Activity [35]: 2.2; Activity [36]: 1.6; Activity [37]: 4.3
< 5.30	6.87	8.23	7.52	O=C1C2=C(CCCC2)C(=O)N1CCCCN1CCN(c2cccc(C(F)(F)F)c2)CC1			1.5	2.2				1.1		2.2	0	0		0.2		0	deltaT [38]: -0.2 °C; deltaT [39]: -1.8 °C; deltaT [40]: -0.6 °C; deltaT [41]: -1.3 °C; deltaT [42]: -1.1 °C; Activity [35]: 2.3; deltaT [43]: -1.3 °C; Activity [36]: 1.9

Compound	pKi [1]	pKi [14]	pKi [16]	pKi [20]	deltaT [2] [°C]	deltaT [4] [°C]	Activity [5]	Activity [7]	Activity [8]	deltaT [9] [°C]	deltaT [13] [°C]	Activity [15]	Activity [18]	Activity [19]	deltaT [21] [°C]	deltaT [22] [°C]	deltaT [23] [°C]	deltaT [24] [°C]	deltaT [25] [°C]	deltaT [26] [°C]	further results
CC1C(=O)N(CCCCN2CCN(c3cccc(C(F)(F)F)c3)CC2)C(=O)C1C (stereo unspecified)	5.36	6.97	8.66	7.32	-0.6	0			1.3	-0.2	-0.4	1.4	0.2	1.3	-0.2	-0.4		-0.1		-0.2	
